# HSV augment: enhancers of HSV replication in host cells, fold increase, host cell viability; HSV replication augmentation in cells; maximum fold increase; 0.005% of 220,000 active; AID 1956, 2009; in the data active = maximum fold increase above about 1.5; tested in PC3 cells
# MT stabilizer: microtubule stabilizers in HeLa cells, primary screen, imaging, high-content imaging. HeLa tubulin immunostaining HCS, 24 h; share of cells brighter than vehicle mean+2SD. % tubulin-high responders, % at 10 µM. 0.83% of 200,000 active;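 active = plate Z-score above 3 for both tubulin-high and condensed-nucleus cell shares, with cell loss under 80%, at 10 µM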;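 also: anti alpha tubulin signal scored within the nucleus-defined area of each cell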
# b-catenin transl: modulators of beta-catenin nuclear translocation, primary screen, imaging, HeLa cells, immunofluorescence, high-content. AID 1665, 2009. nuclear translocation activity, % at 5 µM. 0.3% of 190,000 active;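 active = nuclear translocation activity above 50% at 5 µM, with a well cell count of 50 or more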;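 also: per-cell ratio of nuclear to cytoplasmic median beta-catenin stain intensity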
#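 Test system: human HeLa cells, native beta-catenin. Compound dosing: 5 µM primary single dose, 0.1% DMSO, 0.02–20 µM confirmation series. Incubation: compound exposure 24 h at 37°C. Detection: beta-catenin immunostaining with DAPI counterstain, 20x imaging, 6 fields/well. Read-out basis: Nuclear/cytoplasmic beta-catenin signal ratio, % activation.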
# Dynein cargo inh: inhibitors of GR-EGFP nuclear translocation, primary screen, dynein cargo transport inhibitor project, imaging, high-content, 3617.4 mouse cells; z-score, hits read low; test concentration mostly 20 µM; stimulated with dexamethasone, 1 µM; hits give low values; AID 1381, 2008; 0.47% of 220,000 active;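 active = plate z-score of nuclear minus cytoplasmic receptor signal below a set negative limit, without overly bright fluorescence or cell loss, cut at about -3.5 in these data, passing the limit was not always enough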;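 also: z-score of nuclear minus cytoplasmic ring GR-EGFP intensity difference per well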
#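 Buffer or medium: Induction medium lacking tetracycline, stripped serum | Also added: Dexamethasone agonist, 1.0 µM final, for 30 min | Timing: 48 h induction, 1 h compound, 30 min dex at 37 °C | Detection: Formaldehyde fixation, Hoechst nuclear stain, 10x automated fluorescence imaging | Measure: Nuclear versus cytoplasmic GR-EGFP signal, averaged per well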
# Lmaj promast: Leishmania major promastigote growth inhibition, primary screen; Leishmania major promastigotes, resazurin fluorescence viability; inhibition, % at 10 µM; 9% of 200,000 active; AID 1063, 2008; in the data active = inhibition above about 50%;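 also: promastigotes grown with compound for 44 hours at 28 °C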
# Hits are given with their value; n = inactive; x = no result shown. An excerpt weighted towards active compounds, which were near 8.9% of everything screened.
SMILES,HSV augment,MT stabilizer,b-catenin transl,Dynein cargo inh,Lmaj promast
COc1ccc(NC(=O)c2cc(C)nc3ccccc23)cc1S(=O)(=O)Nc1ccccc1Cl,n,n,n,n,n
CC(C)(C)C(=O)NC(Nc1cccc2cccnc12)C(Cl)(Cl)Cl (stereo unspecified),x,n,n,n,55
COc1ccc(OC)c(S(=O)(=O)Nc2ccc(F)cc2)c1,n,n,n,n,n
CCN(CC)c1cc(C)c(C#N)c2nc3ccccc3n12,n,x,n,n,x
CCCCNC(=O)c1cc(C)nn1-c1ccccc1,n,x,n,n,x
O=C1CCCC(O)=C1N=Nc1cccc(C(=O)O)c1,n,n,n,n,n
COc1ccc(Nc2ccc(N3C(=O)CCC3=O)cc2[N+](=O)[O-])cn1,n,n,n,n,n
O=C1Nc2ccccc2C1=Nc1ccc(S(=O)(=O)Nc2nccs2)cc1,n,x,n,n,x
COC(=O)c1cc(Br)c(=O)n(-c2ccc(F)cc2)c1,n,n,n,n,n
Cc1ccc(C(=O)Nc2cccc([N+](=O)[O-])c2)cc1S(=O)(=O)Nc1cccc(C(=O)O)c1,n,n,n,n,n
COc1ccc(-c2cc(C(F)(F)F)n3nc(C(=O)NCCCN4CCOCC4)cc3n2)cc1,n,n,n,n,57.3
CCOc1ccccc1/C=C/C(=O)c1ccc(Cl)cc1,n,n,n,n,77.8
O=C(COC(=O)CNC(=O)c1ccc(-c2ccccc2)cc1)NCc1ccco1,n,n,n,n,n
Fc1ccc(NC(=S)N2CCCC2)cc1Cl,n,n,n,n,95
COc1cc(OC)cc(C(=O)N/N=C/c2ccc(OC)c(COc3ccc4ccccc4c3)c2)c1,x,n,n,n,n
CC(C)CCN1CCN(CC#Cc2ccccc2)CC1CCO (stereo unspecified),n,n,n,n,80.4
COc1ccc(S(=O)(=O)NCC(c2cccnc2)N2CCN(c3ccccc3)CC2)cc1C (stereo unspecified),x,n,n,n,96.9
C/C(O)=C\c1nc2ccccc2oc1=O,n,n,x,n,65
CC(C)=C1C(=O)NN(c2ccc(F)c(Cl)c2)C1=O,n,n,n,n,n
O=C(COc1nsnc1N1CCOCC1)N1CCOCC1,x,n,n,n,n
NS(=O)(=O)c1ccc(CCNc2ncnc3c2c(-c2ccccc2)cn3-c2ccc(F)cc2)cc1,n,n,n,n,n
Nc1ccccc1C(=O)/C=C/c1ccc2c(c1)OCO2,n,n,x,n,58
Cc1nnc(SCCN2CCOCC2)c2nn(-c3ccccc3F)c(C)c12,n,n,n,n,53
COc1ccc(S(=O)(=O)Nc2ccc(F)cc2)cc1N(C)S(=O)(=O)c1ccc(Cl)cc1,n,n,n,n,100
CC1CCCN(CC(O)COC(c2ccccc2)c2ccccc2)C1 (stereo unspecified),n,n,n,n,99
SMILES,HSV augment,MT stabilizer,b-catenin transl,Dynein cargo inh,Lmaj promast
Cc1nc2ccccc2c(=O)n1NC(=O)/C=C/c1ccccc1Cl,n,n,n,n,68.5
COc1ccc(CNCc2c(C(=O)N(C)C)nc3ccc(Cl)cn23)c(OC)c1,n,n,n,n,n
O=C(C1CCC1)N1CCc2cc(S(=O)(=O)N3CCCCC3)ccc21,x,n,x,n,n
COc1cc(/C=N/NC(=O)c2cccnc2)ccc1OCC(=O)Nc1ccc(C)cc1,n,n,n,n,54.5
COc1cc(/C=N/NC(=O)c2cccc(S(=O)(=O)N3CCOCC3)c2)cc(OC)c1O,n,n,n,n,n
CCOc1cc(C(=O)Nc2cnccn2)cc(OCC)c1OCC,n,38.0,n,n,n
Cc1ccc(-c2ccc(/C=N/n3cnnc3)o2)cc1Cl,n,n,x,n,71
Cc1ncc([N+](=O)[O-])n1Cc1ccc(Cl)cc1,n,n,n,n,82.6
CCc1cc2ccc(C)cc2nc1SCC(=O)N1CCN(C(=O)c2ccco2)CC1,n,n,n,n,n
O=C(CNC(=O)c1ccc(F)cc1)N/N=C/c1cc(Br)ccc1OCc1ccccc1,n,n,x,n,95.7
Cc1ccc(C(=O)NCC2CCCO2)cc1N1CCCC1=O (stereo unspecified),n,n,n,n,n
CCc1ccc(Nc2nnc(SCC(=O)N(C)CC(=O)Nc3ccccc3CC)s2)cc1,n,n,n,n,73
O=C(NCCCN1CCOCC1)c1ccc(CSc2ccc(Cl)cc2)cc1,n,n,n,n,97
OC(CSc1ccc(F)cc1)CN1CCN(c2ccccc2)CC1 (stereo unspecified),n,n,n,n,68
Nc1ncnc(Nc2ccc(F)cc2)n1,n,n,n,n,57
